Values belong to the molecule of their own block, whether it stands above or below them. Active and inactive are the calls of the source. No cut-off for these calls is given here.
Columns and labels:
[1] = Inhibition of bacterial VIM2 (27 to 266 residues) expressed in Escherichia coli Transetta (DE3) cells using FC-5 as substrate by fluorescence assay; parameters: species or system Bacteria
[2] = Inhibition of bacterial NDM1 (1 to 270 residues) expressed in Escherichia coli Transetta (DE3) cells using FC-5 as substrate by fluorescence assay; parameters: species or system Bacteria
Danio rerio [3] = species: Danio rerio; assay: Toxicity in FLK-1 promoter EGFP transgenic zebrafish embryos assessed as effect on morphology at 20 uM incubated for 4 to 96 hrs post fertilization by fluorescence microscopic analysis; type: organism-based; conditions: in vivo
Escherichia coli [4] = assay: Potentiation of meropenem induced antibacterial activity against Escherichia coli DH5alpha by measuring meropenem MIC at 500 uM after 16 to 20 hrs by CLSI broth microdilution method (reference value: <0.25 microg/ml); type: functional; conditions: DH5[alpha]
Procedure, shortened: (§1)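 MICs of meropenem against E. coli DH5α carrying a VIM-2-encoding plasmid, and against a control E. coli strain, with meropenem alone or combined with inhibitor at fixed 100, 200 or 500 µM. Fold change is the MIC shift relative to meropenem alone.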

Danio rerio [5] = species: Danio rerio; assay: Toxicity in FLK-1 promoter EGFP transgenic zebrafish embryos assessed as death at 20 uM incubated for 4 to 96 hrs post fertilization by fluorescence microscopic analysis; type: organism-based; conditions: in vivo
Escherichia coli [6] = assay: Potentiation of meropenem induced antibacterial activity against Escherichia coli DH5alpha by measuring meropenem MIC at 200 uM after 16 to 20 hrs by CLSI broth microdilution method (reference value: <0.25 microg/ml); type: functional; conditions: DH5[alpha]; procedure, shortened: as §1
[7] = target: Metallo-beta-lactamase (Escherichia coli) (UniProt Q5U7L7); assay: Inhibition of Escherichia coli VIM2 expressed in Escherichia coli DH5alpha assessed as potentiation of meropenem induced antibacterial activity by measuring meropenem MIC at 200 uM after 16 to 20 hrs by CLSI broth microdilution method (reference value: 16 microg/ml); procedure, shortened: as §1
Escherichia coli [8] = assay: Growth inhibition of Escherichia coli DH5alpha expressing Escherichia coli VIM2 after 16 to 20 hrs by CLSI broth microdilution method; type: organism-based, DH5[alpha]; conditions: in vivo; procedure, shortened: as §1
Escherichia coli [9] = assay: Growth inhibition of Escherichia coli DH5alpha after 16 to 20 hrs by CLSI broth microdilution method; type: organism-based, DH5[alpha]; conditions: in vivo; procedure, shortened: as §1
[10] = Inhibition of bacterial VIM2 (27 to 266 residues) expressed in Escherichia coli Transetta (DE3) cells using FC-5 as substrate in presence of 100 uM Zn2+ by fluorescence assay; parameters: species or system Bacteria
Procedure, shortened: (§2)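 VIM-2 inhibition determined as dose-inhibition curves, with the assay run at added Zn(II) of 0, 1 or 100 µM.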

[11] = target: Metallo-beta-lactamase (Escherichia coli) (UniProt Q5U7L7); assay: Inhibition of Escherichia coli VIM2 expressed in Escherichia coli DH5alpha assessed as potentiation of meropenem induced antibacterial activity by measuring meropenem MIC at 100 uM after 16 to 20 hrs by CLSI broth microdilution method (reference value: 16 microg/ml); procedure, shortened: as §1
Bacteria [12] = assay: Reversible inhibition of bacterial VIM2 (27 to 266 residues) expressed in Escherichia coli Transetta (DE3) cells at 0.77 uM using FC-5 as substrate up to 500 secs by jump dilution assay
Procedure, shortened: (§3)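 Jump-dilution reversibility test. VIM-2 at 100-fold its activity-assay concentration was preincubated with inhibitor for 30 min at room temperature, then rapidly diluted 100-fold, and enzyme activity was followed.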

Escherichia coli [13] = assay: Potentiation of meropenem induced antibacterial activity against Escherichia coli DH5alpha by measuring meropenem MIC at 100 uM after 16 to 20 hrs by CLSI broth microdilution method (reference value: <0.25 microg/ml); type: functional; conditions: DH5[alpha]; procedure, shortened: as §1
[14] = Inhibition of bacterial VIM2 (27 to 266 residues) expressed in Escherichia coli Transetta (DE3) cells using FC-5 as substrate in presence of 1 uM Zn2+ by fluorescence assay; parameters: species or system Bacteria; procedure, shortened: as §2
HEK-293T = assay: Cytotoxicity against HEK293T cells assessed as reduction in cell viability at 50 uM after 72 hrs by MTT assay relative to control; type: cell-based; conditions: human
Danio rerio [15] = species: Danio rerio; assay: Toxicity in FLK-1 promoter EGFP transgenic zebrafish embryos assessed as limited mobility at 20 uM incubated for 4 to 96 hrs post fertilization by fluorescence microscopic analysis; type: organism-based; conditions: in vivo
[16] = target: Metallo-beta-lactamase (Escherichia coli) (UniProt Q5U7L7); assay: Inhibition of Escherichia coli VIM2 expressed in Escherichia coli DH5alpha assessed as potentiation of meropenem induced antibacterial activity by measuring meropenem MIC at 500 uM after 16 to 20 hrs by CLSI broth microdilution method (reference value: 16 microg/ml); procedure, shortened: as §1
Danio rerio [17] = species: Danio rerio; assay: Toxicity in FLK-1 promoter EGFP transgenic zebrafish embryos assessed as effect on angiogenesis at 20 uM incubated for 4 to 96 hrs post fertilization by fluorescence microscopic analysis; type: organism-based; conditions: in vivo
[18] = target: Metallo-beta-lactamase (Escherichia coli) (UniProt Q5U7L7); assay: Inhibition of Escherichia coli VIM2 expressed in Escherichia coli DH5alpha assessed as potentiation of meropenem induced antibacterial activity by measuring fold reduction of meropenem MIC after 16 to 20 hrs by CLSI broth microdilution method relative to control; procedure, shortened: as §1
[19] = Inhibition of N-terminal his-tagged bacterial VIM2 (27 to 266 residues) expressed in Escherichia coli BL21(DE3) pLyS cells; parameters: species or system Bacteria
[20] = Inhibition of N-terminal his-tagged bacterial NDM1 expressed in Escherichia coli BL21(DE3) pLyS cells; parameters: species or system Bacteria
Bacteria [21] = assay: Reversible inhibition of bacterial VIM2 (27 to 266 residues) expressed in Escherichia coli Transetta (DE3) cells at 7.5 uM using FC-5 as substrate up to 500 secs by jump dilution assay; procedure, shortened: as §3
Bacteria [22] = assay: Reversible inhibition of bacterial VIM2 (27 to 266 residues) expressed in Escherichia coli Transetta (DE3) cells at 0.14 uM using FC-5 as substrate up to 500 secs by jump dilution assay; procedure, shortened: as §3

IC50 [1]: 0.121 µM | pIC50 [1]: 6.92 | IC50 [2]: 7 µM | pIC50 [2]: 5.16
Compound: C[C@H](CS)C(=O)N[C@H](Cc1ccccc1)C(=O)O

IC50 [1]: 2.85 µM | pIC50 [1]: 5.55 | IC50 [2]: 233 µM | pIC50 [2]: 3.63
Compound: C[C@H](CS)C(=O)N[C@@H](Cc1ccccc1)C(=O)O

IC50 [1]: 0.055 µM | pIC50 [1]: 7.26 | IC50 [2]: 5.59 µM | pIC50 [2]: 5.25
Compound: C[C@H](CS)C(=O)N[C@@H](C(=O)O)c1ccc(F)cc1

IC50 [1]: 0.039 µM | pIC50 [1]: 7.41 | IC50 [2]: 8.77 µM | pIC50 [2]: 5.06
Compound: C[C@H](CS)C(=O)N[C@H](C(=O)O)c1ccccc1

IC50 [1]: 0.121 µM | pIC50 [1]: 6.92 | IC50 [2]: 11.7 µM | pIC50 [2]: 4.93
Compound: C[C@H](CS)C(=O)N[C@H](C(=O)O)c1ccc(F)cc1

IC50 [19]: 1.06 µM | pIC50 [19]: 5.97 | IC50 [20]: 24.8 µM | pIC50 [20]: 4.61
Compound: C[C@H](CS)C(=O)N[C@@H](Cc1c[nH]c2ccccc12)C(=O)O

IC50 [1]: 0.057 µM | pIC50 [1]: 7.25 | IC50 [2]: 20.5 µM | pIC50 [2]: 4.69
Compound: C[C@H](CS)C(=O)N[C@@H](C(=O)O)c1ccccc1

Continued, molecule first:

Compound: C[C@H](CS)C(=O)N[C@H](C(=O)O)c1ccc(O)cc1
Activity (Danio rerio [3]): Non-Toxic | MIC (Escherichia coli [4]): < 0.25 µg/mL | Activity (Danio rerio [5]): Non-Toxic | MIC (Escherichia coli [6]): < 0.25 µg/mL | MIC [7]: 16 µg/mL | MIC (Escherichia coli [8]): > 128 µg/mL | MIC (Escherichia coli [9]): > 128 µg/mL | IC50 [1]: 0.077 µM | pIC50 [1]: 7.11 | IC50 [10]: 0.066 µM | MIC [11]: 16 µg/mL | inhibition (Bacteria [12]): inactive | MIC (Escherichia coli [13]): < 0.25 µg/mL | IC50 [14]: 0.0729 µM | Activity (HEK-293T): Non-Toxic | Activity (Danio rerio [15]): Non-Toxic | MIC [16]: 8 µg/mL | Activity (Danio rerio [17]): Non-Toxic | fold change (FC) [18]: 2 to 4 | IC50 [2]: 24 µM | pIC50 [2]: 4.62

Compound: C[C@H](CS)C(=O)N[C@H](Cc1c[nH]c2ccccc12)C(=O)O
IC50 [19]: 0.05 µM | pIC50 [19]: 7.26 | IC50 [20]: 64.8 µM | pIC50 [20]: 4.19

Compound: C[C@H](CS)C(=O)N1CCC[C@H]1C(=O)O [CAPTOPRIL]
inhibition (Bacteria [21]): Active

Compound: C[C@H](CS)C(=O)N[C@H](Cc1ccc(O)cc1)C(=O)O
IC50 [1]: 0.276 µM | pIC50 [1]: 6.56 | IC50 [2]: 73.1 µM | pIC50 [2]: 4.14

Compound: C[C@H](CS)C(=O)N1CCC[C@@H]1C(=O)O [D-CAPTOPRIL]
IC50 [19]: 4.55 µM | pIC50 [19]: 5.34

Compound: C[C@H](CS)C(=O)N[C@@H](Cc1ccc(O)cc1)C(=O)O
IC50 [1]: 0.49 µM | pIC50 [1]: 6.31 | IC50 [2]: 326 µM | pIC50 [2]: 3.49

Compound: C[C@H](CS)C(=O)N[C@@H](C(=O)O)c1ccc(O)cc1
Activity (Danio rerio [3]): Non-Toxic | MIC (Escherichia coli [4]): < 0.25 µg/mL | Activity (Danio rerio [5]): Non-Toxic | MIC (Escherichia coli [6]): < 0.25 µg/mL | MIC [7]: 8 µg/mL | MIC (Escherichia coli [8]): > 128 µg/mL | MIC (Escherichia coli [9]): > 128 µg/mL | IC50 [1]: 0.00957 to 0.0137 µM | pIC50 [1]: 7.86 | IC50 [10]: 0.0123 µM | inhibition (Bacteria [22]): inactive | MIC [11]: 8 µg/mL | MIC (Escherichia coli [13]): < 0.25 µg/mL | IC50 [14]: 0.0148 µM | Activity (HEK-293T): 8% | Activity (Danio rerio [15]): Non-Toxic | MIC [16]: 4 µg/mL | Activity (Danio rerio [17]): Non-Toxic | fold change (FC) [18]: 2 to 4 | IC50 [2]: 3.57 µM | pIC50 [2]: 5.45

— ChEMBL document CHEMBL4145490, “((S)-3-Mercapto-2-methylpropanamido)acetic acid derivatives as metallo-β-lactamase inhibitors: Synthesis, kinetic and crystallographic studies” (Eur J Med Chem, 2018)
